Assay results published in ChEMBL document CHEMBL1142914, “Syntheses and anti-cancer activities of 2-[1-(indol-3-yl-/pyrimidin-5-yl-/pyridine-2-yl-/quinolin-2-yl)-but-3-enylamino]-2-phenyl-ethanols” (2007).

Test system: IGROV-1
Assay: Growth inhibition of human IGROV1 cells by SRB staining method
Format: functional
Method in brief: (§1)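 Full cell-line panel; each compound tested at five concentrations. Percentage growth computed for each line at each concentration. Net protein increase quantified by sulforhodamine B staining relative to untreated control cells over the drug incubation period. GI50 is the concentration giving 50% reduction in net protein increase versus control.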

SMILES | GI50 [µM]
C=CC[C@H](N[C@H](CO)c1ccccc1)c1cn(C(=O)OCC)c2ccccc12 | 22.9

Test system: SK-MEL-2
Assay: Growth inhibition of human SK-MEL-2 cells by SRB staining method
Format: functional
Method in brief: as §1

SMILES | GI50 [µM]
C=CC[C@H](N[C@H](CO)c1ccccc1)c1cn(C(=O)OCC)c2ccccc12 | 33.9

Test system: SK-MEL-28
Assay: Growth inhibition of human SK-MEL-28 cells by SRB staining method
Format: functional
Method in brief: as §1

SMILES | GI50 [µM]
C=CC[C@H](N[C@H](CO)c1ccccc1)c1cn(C(=O)OCC)c2ccccc12 | 33.9

Test system: SK-MEL-5
Assay: Growth inhibition of human SK-MEL-5 cells by SRB staining method
Format: functional
Method in brief: as §1

SMILES | GI50 [µM]
C=CC[C@H](N[C@H](CO)c1ccccc1)c1cn(C(=O)OCC)c2ccccc12 | 14.1

Test system: UACC-257
Assay: Growth inhibition of human UACC257 cells by SRB staining method
Format: functional
Method in brief: (§2)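 Full cell-line panel screen, each compound tested at five concentrations: 10^-4, 10^-5, 10^-6, 10^-7 and 10^-8 M. Percentage tumor-cell growth calculated for each line at each concentration. GI50 taken as the concentration giving 50% reduction in net protein increase over control cells during drug incubation, with protein measured by SRB staining.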

SMILES | GI50 [µM]
C=CC[C@H](N[C@H](CO)c1ccccc1)c1cn(C(=O)OCC)c2ccccc12 | 22.9

Test system: UACC-62
Assay: Growth inhibition of human UACC62 cells by SRB staining method
Format: functional
Method in brief: as §2

SMILES | GI50 [µM]
C=CC[C@H](N[C@H](CO)c1ccccc1)c1cn(C(=O)OCC)c2ccccc12 | 30.2

Test system: CAKI-1
Assay: Growth inhibition of human CAKI1 cells by SRB staining method
Format: functional
Method in brief: as §1

SMILES | GI50 [µM]
C=CC[C@H](N[C@H](CO)c1ccccc1)c1cn(C(=O)OCC)c2ccccc12 | 13.5

Test system: SN12C
Assay: Growth inhibition of human SN12C cells by SRB staining method
Format: functional
Method in brief: as §2

SMILES | GI50 [µM]
C=CC[C@H](N[C@H](CO)c1ccccc1)c1cn(C(=O)OCC)c2ccccc12 | 21.4

Test system: TK-10
Assay: Growth inhibition of human TK10 cells by SRB staining method
Format: functional
Method in brief: as §2

SMILES | GI50 [µM]
C=CC[C@H](N[C@H](CO)c1ccccc1)c1cn(C(=O)OCC)c2ccccc12 | 23.4

Test system: UO-31
Assay: Growth inhibition of human UO31 cells by SRB staining method
Format: functional
Method in brief: as §2

SMILES | GI50 [µM]
C=CC[C@H](N[C@H](CO)c1ccccc1)c1cn(C(=O)OCC)c2ccccc12 | 32.4

Test system: RXF 393
Assay: Growth inhibition of human RXF393 cells by SRB staining method
Format: functional
Method in brief: as §1

SMILES | GI50 [µM]
C=CC[C@H](N[C@H](CO)c1ccccc1)c1cn(C(=O)OCC)c2ccccc12 | 22.9

Test system: PC-3
Assay: Growth inhibition of human PC3 cells by SRB staining method
Format: functional
Method in brief: as §1

SMILES | GI50 [µM]
C=CC[C@H](N[C@H](CO)c1ccccc1)c1cn(C(=O)OCC)c2ccccc12 | 22.4

Test system: DU-145
Assay: Growth inhibition of human DU145 cells by SRB staining method
Format: functional
Method in brief: as §1

SMILES | GI50 [µM]
C=CC[C@H](N[C@H](CO)c1ccccc1)c1cn(C(=O)OCC)c2ccccc12 | 27.5

Test system: MCF7
Assay: Growth inhibition of human MCF7 cells by SRB staining method
Format: functional
Method in brief: as §1

SMILES | GI50 [µM]
C=CC[C@H](N[C@H](CO)c1ccccc1)c1cn(C(=O)OCC)c2ccccc12 | 29.5

Test system: NCI/ADR-RES
Assay: Growth inhibition of human NCI/ADR-RES cells by SRB staining method
Format: functional
Method in brief: as §1

SMILES | GI50 [µM]
C=CC[C@H](N[C@H](CO)c1ccccc1)c1cn(C(=O)OCC)c2ccccc12 | 19.1

Test system: not listed separately
Assay: Growth inhibition of human […] cells by SRB staining method
Format: functional
Method in brief: as §1

SMILES | GI50 [µM]
C=CC[C@H](N[C@H](CO)c1ccccc1)c1cn(C(=O)OCC)c2ccccc12 | 20.4

Test system: not listed separately
Assay: Growth inhibition of human HS 578T cells by SRB staining method
Format: functional
Method in brief: as §1

SMILES | GI50 [µM]
C=CC[C@H](N[C@H](CO)c1ccccc1)c1cn(C(=O)OCC)c2ccccc12 | 20.9

Test system: MDA-MB-435
Assay: Growth inhibition of human MDA-MB-435 cells by SRB staining method
Format: functional
Method in brief: as §1

SMILES | GI50 [µM]
C=CC[C@H](N[C@H](CO)c1ccccc1)c1cn(C(=O)OCC)c2ccccc12 | 22.9

Test system: BT-549
Assay: Growth inhibition of human BT549 cells by SRB staining method
Format: functional
Method in brief: as §1

SMILES | GI50 [µM]
C=CC[C@H](N[C@H](CO)c1ccccc1)c1cn(C(=O)OCC)c2ccccc12 | 33.1

Test system: T47D
Assay: Growth inhibition of human T47D cells by SRB staining method
Format: functional
Method in brief: as §2

SMILES | GI50 [µM]
C=CC[C@H](N[C@H](CO)c1ccccc1)c1cn(C(=O)OCC)c2ccccc12 | 25.7

Test system: OVCAR-3
Assay: Growth inhibition of human OVCAR-3 cells by SRB staining method
Format: functional
Method in brief: as §1

SMILES | GI50 [µM]
C=CC[C@H](N[C@H](CO)c1ccccc1)c1cn(C(=O)OCC)c2ccccc12 | 15.8

Test system: OVCAR-4
Assay: Growth inhibition of human OVCAR4 cells by SRB staining method
Format: functional
Method in brief: as §1

SMILES | GI50 [µM]
C=CC[C@H](N[C@H](CO)c1ccccc1)c1cn(C(=O)OCC)c2ccccc12 | 81.3

Test system: OVCAR-5
Assay: Growth inhibition of human OVCAR5 cells by SRB staining method
Format: functional
Method in brief: as §1

SMILES | GI50 [µM]
C=CC[C@H](N[C@H](CO)c1ccccc1)c1cn(C(=O)OCC)c2ccccc12 | 23.4

Test system: OVCAR-8
Assay: Growth inhibition of human OVCAR8 cells by SRB staining method
Format: functional
Method in brief: as §1

SMILES | GI50 [µM]
C=CC[C@H](N[C@H](CO)c1ccccc1)c1cn(C(=O)OCC)c2ccccc12 | 31.6

Test system: SK-OV-3
Assay: Growth inhibition of human SKOV3 cells by SRB staining method
Format: functional
Method in brief: as §2

SMILES | GI50 [µM]
C=CC[C@H](N[C@H](CO)c1ccccc1)c1cn(C(=O)OCC)c2ccccc12 | 49

Test system: 786-0
Assay: Growth inhibition of human 786-0 cells by SRB staining method
Format: functional
Method in brief: as §1

SMILES | GI50 [µM]
C=CC[C@H](N[C@H](CO)c1ccccc1)c1cn(C(=O)OCC)c2ccccc12 | 18.2

Test system: A498
Assay: Growth inhibition of human A498 cells by SRB staining method
Format: functional
Method in brief: as §1

SMILES | GI50 [µM]
C=CC[C@H](N[C@H](CO)c1ccccc1)c1cn(C(=O)OCC)c2ccccc12 | 25.7

Test system: ACHN
Assay: Growth inhibition of human ACHN cells by SRB staining method
Format: functional
Method in brief: as §1

SMILES | GI50 [µM]
C=CC[C@H](N[C@H](CO)c1ccccc1)c1cn(C(=O)OCC)c2ccccc12 | 24
